# The source made the active and inactive calls. No cut-off for these calls is given here.
# Assays:
# [1] = system: Cryptococcus neoformans; assay: Growth inhibition of Cryptococcus neoformans ATCC 32264 at 3.4 ug/ml incubated for 48 hrs under dark condition by broth microdilution method relative to control; type: functional; conditions: ATCC 32264, 48 h, read-out: GI
# [2] = system: SNB-19; assay: Growth inhibition of human SNB19 cells incubated for 48 hrs by sulforhodamine B assay; type: functional; conditions: SNB-19, 48 h; for CC50: read-out: LC50 (the source's name)
# Outline: (§1)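 NCI-60 panel cells grown in RPMI-1640 with 5% FBS and 2 mM L-glutamine, preincubated 24 h at 37 °C/5% CO2. Time-zero plates were TCA-fixed at compound addition. DMSO stocks were diluted in medium and tested at five final concentrations (100, 10, 1.0, 0.1, 0.01 µM) for 48 h. Cells were TCA-fixed, stained with SRB and read at 515 nm. GI50 = 50% lower net protein increase versus control.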
# [3] = system: LOX IMVI; assay: Growth inhibition of human LOXIMVI cells at 10 uM incubated for 48 hrs by sulforhodamine B assay; type: functional, cell-based
# Outline: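 NCI 60-line panel, single 10 μM dose. Cells were grown in RPMI-1640 with 5% FBS and 2 mM L-glutamine and pre-incubated 24 h before compound addition (DMSO stock). Exposure was 48 h at 37 °C, 5% CO2. Cells were fixed with cold TCA (10% final), stained with 0.4% SRB, bound dye dissolved in 10 mM Tris base, A515 read. Growth was taken relative to time-zero and untreated control plates.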
# [4] = system: K562; assay: Growth inhibition of human K562 cells incubated for 48 hrs by sulforhodamine B assay; type: functional; conditions: K562, 48 h; for CC50: read-out: LC50 (the source's name)
# Outline: (§2)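 NCI 60-line screen. Cells in RPMI-1640 with 5% FBS and 2 mM L-glutamine, preincubated 24 h, then time-zero plates TCA-fixed. Compounds from DMSO stocks given at five final concentrations (100, 10, 1.0, 0.1, 0.01 µM) for 48 h at 37 °C, 5% CO2. Cells fixed with 10% TCA, SRB-stained, read at 515 nm. GI50 is the concentration giving 50% lower net protein increase versus control.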
# [5] = system: MCF7; assay: Growth inhibition of human MCF7 cells incubated for 48 hrs by sulforhodamine B assay; type: functional; conditions: MCF7, 48 h; for CC50: read-out: LC50 (the source's name); outline: as §2
# [6] = system: RXF 393; assay: Growth inhibition of human RXF393 cells incubated for 48 hrs by sulforhodamine B assay; type: functional; conditions: RXF 393, 48 h; for CC50: read-out: LC50 (the source's name)
# Outline: (§3)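 Five-dose NCI SRB assay at 100, 10, 1.0, 0.1 and 0.01 μM for 48 h at 37 °C, 5% CO2. Medium was RPMI-1640 with 5% FBS and 2 mM glutamine. Time-zero plates were TCA-fixed at compound addition, A515 read after SRB staining. GI50 was solved from [(Ti−Tz)/(C−Tz)]×100 = 50. Values beyond the tested range are given as > or <.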
# [7] = system: 786-0; assay: Growth inhibition of human 786-0 cells incubated for 48 hrs by sulforhodamine B assay; type: functional; conditions: 786-0, 48 h
# Outline: (§4)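 NCI five-dose SRB assay (100, 10, 1.0, 0.1, 0.01 µM) with 48 h exposure in RPMI-1640 with 5% FBS and 2 mM L-glutamine. Cells fixed with TCA and stained with SRB, read at 515 nm. GI50 is the concentration where [(Ti−Tz)/(C−Tz)]×100 = 50.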
# [8] = system: SW-620; assay: Growth inhibition of human SW620 cells incubated for 48 hrs by sulforhodamine B assay; type: functional; conditions: SW-620, 48 h; for CC50: read-out: LC50 (the source's name); outline: as §1
# [9] = system: SK-MEL-28; assay: Growth inhibition of human SK-MEL-28 cells incubated for 48 hrs by sulforhodamine B assay; type: functional; conditions: SK-MEL-28, 48 h; for CC50: read-out: LC50 (the source's name); outline: as §1
# [10] = system: T47D; assay: Growth inhibition of human T47D cells incubated for 48 hrs by sulforhodamine B assay; type: functional; conditions: for CC50: read-out: LC50 (the source's name); outline: as §1
# [11] = system: Candida albicans; assay: Growth inhibition of Candida albicans ATCC 10231 at 3.4 ug/ml incubated for 48 hrs under dark condition by broth microdilution method relative to control; type: functional; conditions: ATCC 10231, 48 h, read-out: GI
# [12] = system: MOLT-4; assay: Growth inhibition of human MOLT4 cells incubated for 48 hrs by sulforhodamine B assay; type: functional; conditions: MOLT-4, 48 h; for CC50: read-out: LC50 (the source's name); outline: as §2
# [13] = system: HCT-116; assay: Growth inhibition of human HCT116 cells incubated for 48 hrs by sulforhodamine B assay; type: functional; conditions: HCT-116, 48 h; outline: as §4
# [14] = system: HT-29; assay: Growth inhibition of human HT-29 cells incubated for 48 hrs by sulforhodamine B assay; type: functional; conditions: HT-29, 48 h; outline: as §3
# [15] = system: MDA-MB-435; assay: Growth inhibition of human MDA-MB-435 cells incubated for 48 hrs by sulforhodamine B assay; type: functional; conditions: MDA-MB-435, 48 h; outline: as §3
# [16] = system: HL-60(TB); assay: Growth inhibition of human HL-60(TB) cells incubated for 48 hrs by sulforhodamine B assay; type: functional; conditions: HL-60, 48 h; for CC50: read-out: LC50 (the source's name); outline: as §2
# [17] = system: TK-10; assay: Growth inhibition of human TK10 cells incubated for 48 hrs by sulforhodamine B assay; type: functional; conditions: TK-10, 48 h; for CC50: read-out: LC50 (the source's name); outline: as §2
# [18] = system: Staphylococcus aureus; assay: Antibacterial activity against vancomycin-intermediate Staphylococcus aureus after 24 hrs by resazurin dye based microdilution assay; type: functional
# Outline: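 MIC taken as the lowest concentration giving visible inhibition and/or by resazurin (1 mg/mL). Gentamicin was the control. Run in duplicate, repeated at least three times.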
# [19] = system: NCI/ADR-RES; assay: Growth inhibition of human NCI/ADR-RES cells incubated for 48 hrs by sulforhodamine B assay; type: functional; conditions: for CC50: read-out: LC50 (the source's name); outline: as §2
# [20] = system: A549; assay: Growth inhibition of human A549/ATCC cells incubated for 48 hrs by sulforhodamine B assay; type: functional; conditions: A549, 48 h; outline: as §2
# [21] = system: OVCAR-5; assay: Growth inhibition of human OVCAR5 cells incubated for 48 hrs by sulforhodamine B assay; type: functional; conditions: OVCAR-5, 48 h; for CC50: read-out: LC50 (the source's name); outline: as §2
# [22] = system: NCI-H460; assay: Growth inhibition of human NCI-H460 cells incubated for 48 hrs by sulforhodamine B assay; type: functional; conditions: NCI-H460, 48 h; for CC50: read-out: LC50 (the source's name); outline: as §3
# [23] = system: OVCAR-8; assay: Growth inhibition of human OVCAR8 cells incubated for 48 hrs by sulforhodamine B assay; type: functional; conditions: OVCAR-8, 48 h; outline: as §3
# [24] = system: OVCAR-4; assay: Growth inhibition of human OVCAR4 cells incubated for 48 hrs by sulforhodamine B assay; type: functional; conditions: OVCAR-4, 48 h; for CC50: read-out: LC50 (the source's name); outline: as §3
# [25] = system: UO-31; assay: Growth inhibition of human UO31 cells incubated for 48 hrs by sulforhodamine B assay; type: functional; conditions: UO-31, 48 h; for CC50: read-out: LC50 (the source's name); outline: as §1
# [26] = system: COLO 205; assay: Growth inhibition of human COLO205 cells incubated for 48 hrs by sulforhodamine B assay; type: functional; conditions: COLO 205, 48 h; for CC50: read-out: LC50 (the source's name); outline: as §4
# [27] = system: Malme-3M; assay: Growth inhibition of human MALME-3M cells incubated for 48 hrs by sulforhodamine B assay; type: functional; conditions: for CC50: read-out: LC50 (the source's name); outline: as §3
smiles,measurement,setting,value
COc1cc(C(=O)/C=C/c2cccc(Nc3ccnc4cc(Cl)ccc34)c2)cc(OC)c1OC,inhibition of growth at 3.4 µg/mL,[1],0%
same,GI50,[2],1.18 µM
same,CC50,[2],5.08 µM
same,growth inhibition (GI),[3],Active
same,GI50,[4],400 nM
same,CC50,[4],> 100 µM
same,GI50,[5],610 nM
same,CC50,[5],5.24 µM
same,GI50,[6],1080 nM
same,CC50,[6],5.67 µM
same,GI50,[7],560 nM
same,LC50,[7],4.89 µM
same,GI50,[8],450 nM
same,CC50,[8],> 100 µM
same,GI50,[9],1.51 µM
same,CC50,[9],5.98 µM
same,GI50,[10],1220 nM
same,CC50,[10],8.26 µM
same,inhibition of growth at 3.4 µg/mL,[11],1.24%
same,GI50,[12],1790 nM
same,CC50,[12],> 100 µM
same,GI50,[13],350 nM
same,LC50 (concentration killing 50% of cells),[13],3.98 µM
same,GI50,[14],320 nM
same,LC50,[14],5.51 µM
same,GI50,[15],470 nM
same,GI50,[16],1820 nM
same,CC50,[16],> 100 µM
same,GI50,[17],1450 nM
same,CC50,[17],6.11 µM
same,MIC,[18],> 1000 µg/mL
same,GI50,[19],410 nM
same,CC50,[19],> 100 µM
same,GI50,[20],1.48 µM
same,LC50 (concentration giving 50% net cell kill),[20],11.5 µM
same,GI50,[21],1.7 µM
same,CC50,[21],6.37 µM
same,GI50,[22],1910 nM
same,CC50,[22],> 100 µM
same,GI50,[23],520 nM
same,LC50 (concentration causing 50% net cell kill),[23],7.07 µM
same,GI50,[24],1260 nM
same,CC50,[24],5.26 µM
same,GI50,[25],570 nM
same,CC50,[25],4.42 µM
same,GI50,[26],1340 nM
same,CC50,[26],> 100 µM
same,GI50,[27],1460 nM
same,CC50,[27],7.8 µM
Clc1ccc(C2=NN(c3ccccc3)C(c3cccc(Nc4ccnc5cc(Cl)ccc45)c3)C2)cc1 (stereo unspecified),inhibition of growth at 3.4 µg/mL,[1],0%
same,growth inhibition (GI),[3],inactive
same,inhibition of growth at 3.4 µg/mL,[11],0%
same,MIC,[18],> 1000 µg/mL
COc1cc(C2=NN(c3ccc(Cl)cc3)C(c3cccc(Nc4ccnc5cc(Cl)ccc45)c3)C2)cc(OC)c1OC (stereo unspecified),inhibition of growth at 3.4 µg/mL,[1],8.08%
same,growth inhibition (GI),[3],inactive
same,inhibition of growth at 3.4 µg/mL,[11],2.27%
same,MIC,[18],> 1000 µg/mL
COc1ccc(C2=NN(C=O)C(c3cccc(Nc4ccnc5cc(Cl)ccc45)c3)C2)cc1 (stereo unspecified),inhibition of growth at 3.4 µg/mL,[1],4.06%
same,GI50,[2],5.11 µM
same,CC50,[2],> 100 µM
same,growth inhibition (GI),[3],Active
same,GI50,[4],510 nM
same,CC50,[4],> 100 µM
same,GI50,[5],1590 nM
same,CC50,[5],> 100 µM
same,GI50,[6],1660 nM
same,CC50,[6],59.2 µM
same,GI50,[7],3430 nM
same,LC50,[7],79.8 µM
same,GI50,[8],1730 nM
same,CC50,[8],> 100 µM
same,GI50,[9],8.12 µM
same,CC50,[9],67.1 µM
same,GI50,[10],1390 nM
same,CC50,[10],> 100 µM
same,inhibition of growth at 3.4 µg/mL,[11],3.51%
same,GI50,[12],2370 nM
same,CC50,[12],> 100 µM
same,GI50,[13],1840 nM
same,LC50 (concentration killing 50% of cells),[13],24.3 µM
same,GI50,[14],1650 nM
same,LC50,[14],67.4 µM
same,GI50,[15],370 nM
same,CC50,[15]; read-out: LC50 (the source's name),> 100 µM
same,GI50,[16],2030 nM
same,CC50,[16],33.6 µM
same,GI50,[17],4240 nM
same,CC50,[17],61.7 µM
same,MIC,[18],> 1000 µg/mL
same,GI50,[19],1660 nM
same,CC50,[19],> 100 µM
same,GI50,[20],4.63 µM
same,LC50 (concentration giving 50% net cell kill),[20],> 100 µM
same,GI50,[21],11.3 µM
same,CC50,[21],> 100 µM
same,GI50,[22],2730 nM
same,CC50,[22],> 100 µM
same,GI50,[23],3290 nM
same,LC50 (concentration causing 50% net cell kill),[23],> 100 µM
same,GI50,[24],1540 nM
same,CC50,[24],> 100 µM
same,GI50,[25],3250 nM
same,CC50,[25],> 100 µM
same,GI50,[26],2400 nM
same,CC50,[26],60.6 µM
same,GI50,[27],2040 nM
same,CC50,[27],> 100 µM
COc1ccc(C2=NN(c3ccccc3)C(c3cccc(Nc4ccnc5cc(Cl)ccc45)c3)C2)cc1 (stereo unspecified),inhibition of growth at 3.4 µg/mL,[1],2.74%
same,growth inhibition (GI),[3],inactive
same,inhibition of growth at 3.4 µg/mL,[11],0.38%
same,MIC,[18],> 1000 µg/mL

# Reference: ChEMBL document CHEMBL4038284, “Synthesis of novel quinoline-based 4,5-dihydro-1H-pyrazoles as potential anticancer, antifungal, antibacterial and antiprotozoal agents” (Eur J Med Chem, 2017)
